Experimental data: ChEMBL document CHEMBL5357028, “Acetogenins from the Stem of Uvaria rufa and Their Cytotoxic Activity” (J Nat Prod, 2024)
Where a name gives a salt, the structure may show the parent alone. Activity calls are given as the source filed them. The calls are words filed in the database; no cut-off is given here.

Legend:
[1] = tested on: CWR22R; assay: Cytotoxicity against human 22Rv1 cells assessed as reduction in cell viability measured after 72 hrs by MTT assay; format: functional, cell-based; conditions: 22Rv1, 72 h
Summary of the method: (§1)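 Cells grown at 37°C, 5% CO₂ (22Rv1 in RPMI 1640, HCT 116 in McCoy's; 10% FBS, penicillin/streptomycin). Trypsinized, 5000 cells/well seeded, 24 h attachment. DMSO stocks diluted in medium to final 100, 20, 4, 0.8, 0.16 and 0.032 μM; 0.5% DMSO vehicle control. After 72 h, MTT 0.5 mg/mL final for 3 h; formazan dissolved in DMSO, A570. Viability relative to DMSO control; duplicates, three independent experiments; IC50 calculated.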

[2] = tested on: HCT-116; assay: Cytotoxicity against human HCT-116 cells assessed as reduction in cell viability measured after 72 hrs by MTT assay; format: functional, cell-based; conditions: HCT-116, 72 h; summary of the method: as §1
[3] = tested on: MDA-MB-435; assay: Cytotoxicity against human MDAMB-435 cells assessed as reduction in cell viability measured after 72 hrs by MTS assay; format: functional, cell-based; conditions: MDA-MB-435, 72 h
Summary of the method: (§2)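 Cells exposed to test substance for 72 h. Viability read by MTS-based absorbance assay (CellTiter 96 AQueous One Solution) relative to DMSO solvent control. Paclitaxel served as positive control.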

[4] = tested on: OVCAR-3; assay: Cytotoxicity against human OVCAR-3 cells assessed as reduction in cell viability measured after 72 hrs by MTS assay; format: functional, cell-based; conditions: OVCAR-3, 72 h; summary of the method: as §2
[5] = tested on: Mycobacterium tuberculosis; assay: Antitubercular activity against Mycobacterium tuberculosis H37Rv assessed as inhibition of bacterial growth upto 100 ug/ml; format: functional, organism-based; conditions: dose <= 100.0 µg/ml

Row | SMILES | IC50 [1] [µM] | IC50 [2] [µM] | IC50 [3] [µM] | IC50 [4] [µM] | Activity [5]
1 | CCCCCC[C@H](O)CCC[C@H](O)[C@H]1CC[C@H]([C@H]2CC[C@H]([C@H](O)CCCCCCCCC[C@@H](O)CCC3=C[C@H](C)OC3=O)O2)O1 | 8.2 | 1.8 | 4.4 | 4.5 | 
2 | CCCCCC[C@H](O)CCC[C@H](O)[C@H]1CC[C@H]([C@H]2CC[C@H]([C@H](O)CCCCCCCCCCCCC3=C[C@H](C)OC3=O)O2)O1 [SQUAMOCIN] | 6.4 | 1.2 | 4.6 | 4.5 | 
3 | CCCCCCCCCC[C@H](O)[C@H]1CC[C@H]([C@H]2CC[C@H]([C@H](O)CCCCCCCCCCCCC3=C[C@H](C)OC3=O)O2)O1 [BULLANIN] | 16.5 | 29.1 | 5.3 | > 10 | 
4 | CCCCCCCCCC[C@H](O)[C@H]1CC[C@H]([C@H]2CC[C@H]([C@H](O)CCCCCCCC[C@H](O)CCCC3=C[C@H](C)OC3=O)O2)O1 | 12.5 | 10 |  |  | 
5 | COc1cc([C@@H]2c3cc4c(cc3[C@@H](O[C@@H]3O[C@@H]5CO[C@@H](C)O[C@H]5[C@H](O)[C@H]3O)[C@H]3COC(=O)[C@H]23)OCO4)cc(OC)c1O [ETOPOSIDE] | 2.3 | 1.8 |  |  | 
6 | CCCCCC[C@H](O)CCC[C@H](O)[C@H]1CC[C@H]([C@H]2CC[C@H]([C@H](O)CCCCCCCCCCCCCCC3=C[C@H](C)OC3=O)O2)O1 | 5.6 | 1.2 | 4.5 | 4.4 | 
7 | CCCCCCCCCC[C@@H](O)[C@H]1CC[C@H]([C@H]2CC[C@H]([C@H](O)CCCCCCCCCCCCC3=C[C@H](C)OC3=O)O2)O1 [ISODESAACETYLUVARICIN] | 7.8 | 2.8 | 4.1 | > 10 | 
8 | CCCCCCCCCC[C@@H](O)[C@H]1CC[C@H]([C@H]2CC[C@H]([C@H](O)CCCCCCCC[C@H](O)[C@H](O)CCC3=C[C@H](C)OC3=O)O2)O1 | 5.5 | 2.7 | 4.4 | 3.7 | 
9 | CCCCCCCCCC[C@H](O)[C@H]1CC[C@H]([C@H]2CC[C@H]([C@H](O)CCCCCCCC[C@H](O)[C@H](O)CCC3=C[C@H](C)OC3=O)O2)O1 | 8.3 | 15 | 4.6 | > 10 | 
10 | CC(=O)O[C@H]1C(=O)[C@@]2(C)[C@H]([C@H](OC(=O)c3ccccc3)[C@]3(O)C[C@H](OC(=O)[C@H](O)[C@@H](NC(=O)c4ccccc4)c4ccccc4)C(C)=C1C3(C)C)[C@]1(OC(C)=O)CO[C@@H]1C[C@@H]2O [PACLITAXEL] |  |  | 0.0026 | 0.0056 | 
11 | CCCCCCCCCC[C@@H](O)[C@H]1CC[C@H]([C@H]2CC[C@H]([C@H](O)CCCCCCCCC[C@@H](O)CCC3=C[C@H](C)OC3=O)O2)O1 | 17.5 | 9.2 | 4.6 | 3.5 | inactive
12 | CCCCCCCCCC[C@@H](O)[C@H]1CC[C@H]([C@H]2CC[C@H]([C@H](O)CCCCCCCCC[C@H](O)CCC3=C[C@H](C)OC3=O)O2)O1 [UVARIGRANDIN A] | 7 | 5.5 | 4.1 | 4.6 | 
13 | CC[C@]1(O)C[C@@H]2CN(CCc3c([nH]c4ccccc34)[C@@](C(=O)OC)(c3cc4c(cc3OC)N(C)[C@H]3[C@@](O)(C(=O)OC)[C@H](OC(C)=O)[C@]5(CC)C=CCN6CC[C@]43[C@@H]65)C2)C1 [VINBLASTINE SULFATE] | 0.001 | 0.001 |  |  | 
